These results are taken from ChEMBL document CHEMBL4477176, “Cyclopenta[b]benzofuran and Secodammarane Derivatives from the Stems of Aglaia stellatopilosa” (2016).

Active and inactive are the calls of the source. The calls are words filed in the database; no cut-off is given here.

The test system of assay [1] is Micrococcus luteus. The assay is described as follows: Antibacterial activity against Micrococcus luteus NBRC 12708 assessed as growth inhibition at 25 to 200 uM incubated for 24 hrs by microtiter plate based assay. In kind it is functional, organism-based. In outline:
(§1)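 Bacteria grown in Luria–Bertani broth; inoculum from fresh culture, serially diluted to 1 × 10^5 cells/mL. Samples dissolved in DMSO at 200 μM and serially 2-fold diluted down to 25 μM in 96-well plates. Incubated at 28 °C for 24 h. OD600 read before and after incubation. MIC taken as the lowest concentration giving ≥90% growth reduction. Triplicates.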

Assay [2] deals with Aspergillus niger. The assay is described as follows: Antifungal activity against Aspergillus niger NBRC 4066 assessed as growth inhibition at 25 to 200 uM incubated for 48 hrs by microtiter plate based assay. In kind it is functional. In outline:
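Aspergillus niger grown in Sabouraud dextrose broth; inoculum 1 × 10^6 cells/mL. Samples dissolved in DMSO at 200 μM and 2-fold diluted down to 25 μM in 96-well plates. Incubated at 28 °C for 48 h. OD600 read before and after incubation. MIC taken as the lowest concentration giving ≥90% inhibition. Three replicates.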

Assay [3] concerns Rhodotorula glutinis. As to the kind of experiment: Antimicrobial activity against Rhodotorula glutinis NBRC 1125 assessed as growth inhibition at 25 to 200 uM incubated for 24 hrs by microtiter plate based assay. In kind it is functional, organism-based. In outline:
(§2)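 Yeasts grown in Sabouraud dextrose broth; inoculum 1 × 10^6 cells/mL. Samples dissolved in DMSO at 200 μM and 2-fold diluted down to 25 μM in 96-well plates. Incubated at 28 °C for 24 h. OD600 read before and after incubation. MIC taken as the lowest concentration giving ≥90% growth reduction. Three replicates.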

Assay [4] concerns Escherichia coli. The assay is described as follows: Antibacterial activity against Escherichia coli NBRC 3301 assessed as growth inhibition at 25 to 200 uM incubated for 24 hrs by microtiter plate based assay. In kind it is functional, organism-based. The method, boiled down:
as §1

Assay [5] concerns MCF7. The assay is described as follows: Cytotoxicity against human MCF7 cells assessed as growth inhibition by SRB assay. The assay is classed as functional. A general note: Sulforhodamine B stains cellular protein and so reports cell mass.
For assay [6], the system named is Malassezia furfur. The assay is described as follows: Antimicrobial activity against Pityrosporum ovale CCUG 24229 assessed as growth inhibition at 25 to 200 uM incubated for 24 hrs by microtiter plate based assay. In kind it is functional. The method, boiled down: as §2
The subject of assay [7] is Porphyromonas gingivalis. As to the kind of experiment: Antibacterial activity against Porphyromonas gingivalis CCUG 25893 assessed as growth inhibition at 25 to 200 uM incubated for 24 hrs by microtiter plate based assay. In kind it is functional. In outline:
as §1

The subject of assay [8] is Pseudomonas aeruginosa. As to the kind of experiment: Antibacterial activity against Pseudomonas aeruginosa NBRC 12689 assessed as growth inhibition at 25 to 200 uM incubated for 24 hrs by microtiter plate based assay. The assay is classed as functional, organism-based. In outline:
as §1

The subject of assay [9] is Saccharomyces cerevisiae. As to the kind of experiment: Antimicrobial activity against Saccharomyces cerevisiae ATCC 9763 assessed as growth inhibition at 25 to 200 uM incubated for 24 hrs by microtiter plate based assay. In kind it is functional, organism-based. In outline:
as §2

Assay [10] has as its system HT-29. The assay is described as follows: Cytotoxicity against human HT-29 cells assessed as growth inhibition by SRB assay. The assay is classed as functional. To be noted: read-out: ED50 (the source's name).
The subject of assay [11] is Staphylococcus aureus. As to the kind of experiment: Antibacterial activity against Staphylococcus aureus NBRC 12732 assessed as growth inhibition at 25 to 200 uM incubated for 24 hrs by microtiter plate based assay. The assay is classed as functional. The method, boiled down:
as §1

The subject of assay [12] is NCI-H460. As to the kind of experiment: Cytotoxicity against human NCI-H460 cells assessed as growth inhibition by SRB assay. The assay is classed as functional.
For assay [13], the system named is Bacillus subtilis. As to the kind of experiment: Antibacterial activity against Bacillus subtilis NBRC 3134 assessed as growth inhibition at 25 to 200 uM incubated for 24 hrs by microtiter plate based assay. In kind it is functional. In outline:
as §1

For assay [14], the system named is Staphylococcus aureus. As to the kind of experiment: Antibacterial activity against Staphylococcus aureus NBRC 12732 assessed as growth inhibition at 80 uM incubated for 24 hrs by microtiter plate based assay. The conditions noted are these: NBRC 12732, 24 h, read-out: GI. In kind it is functional.
Assay [15] relates to Bacillus subtilis. As to the kind of experiment: Antibacterial activity against Bacillus subtilis NBRC 3134 assessed as growth inhibition at 20 uM incubated for 24 hrs by microtiter plate based assay. The assay is classed as functional. The conditions noted are these: NBRC 3134, 24 h, read-out: GI.

For orientation: GI50 means the concentration at which growth is held to half of that of the control. For the molecule `COC(=O)C(C)(C)[C@@H]1CC[C@]2(C)[C@H](CC[C@@H]3[C@@H]([C@]4(C)CC[C@H](C(C)(C)O)O4)CC[C@]32C)[C@@]1(C)/C=C/NC=O`, the “growth inhibition (GI)” value in [1], in assay [2], in [3], in assay [4], in assay [6] and in assay [7] was “inactive” in each case. Moreover, the “growth inhibition (GI)” value in assay [8], in [9], in [11] and in [13] was “inactive” each time. The GI50 in assay [5] and in assay [12] was greater than 10 µM in each case. The EC50 in [10] is greater than 10 µM.

As for `COC(=O)C(C)(C)[C@@H]1CC[C@]2(C)[C@H](CC[C@@H]3[C@@H]([C@](C)(O)CC[C@@H](O)C(C)(C)O)CC[C@]32C)[C@@]1(C)/C=C/NC=O`, the “growth inhibition (GI)” value in [1], in [2], in assay [3], in assay [4], in assay [8] and in assay [9] was “inactive” throughout. The “growth inhibition (GI)” value in assay [11] and in [13] was “inactive” each time. The concentration for 50% growth inhibition (GI50) in assay [5] and in assay [12] was greater than 10 µM in each case. For the same molecule, the “growth inhibition (GI)” value in assay [6] and in assay [7] was 60 - 89% in each case. The EC50 in assay [10] was greater than 10 µM.

On to `C=C(C)[C@@H]1CC[C@]2(C)[C@H](CC[C@@H]3[C@@H]([C@](C)(O)CC[C@@H](O)C(C)(C)O)CC[C@]32C)[C@@]1(C)CCC(=O)OC`, for which the “growth inhibition (GI)” value in assay [1], in assay [3], in assay [4], in assay [6], in assay [8] and in assay [9] was “inactive” in each case. Moreover, the “growth inhibition (GI)” value is 60 - 89% in assay [2], 60 - 89% in [7], “>=90%” in assay [11] and “>=90%” in [13]. Besides, the GI50 in assay [5] and in assay [12] was greater than 10 µM each time. In addition, the EC50 in assay [10] is greater than 10 µM. Besides, the inhibition of growth at 80 µM in assay [14] is no less than 90%. In assay [15], the inhibition of growth at 20 µM is no less than 90%.

For the molecule `COC(=O)C(C)(C)[C@@H]1CC[C@]2(C)[C@H](CC[C@@H]3[C@@H]([C@](C)(O)CC[C@@H](O)C(C)(C)O)CC[C@]32C)[C@@]1(C)CC(=O)O`, the “growth inhibition (GI)” value in assay [1], in assay [2], in [3], in assay [4], in assay [6] and in assay [7] was “inactive” throughout. For the same molecule, the “growth inhibition (GI)” value in assay [8], in assay [9], in assay [11] and in [13] was “inactive” throughout. Further, the GI50 in assay [5] and in assay [12] was greater than 10 µM throughout. The EC50 in [10] was greater than 10 µM.

Consider `COC(=O)C(C)(C)[C@@H]1CC[C@]2(C)[C@H](CC[C@@H]3[C@@H]([C@](C)(O)CC[C@@H](O)C(C)(C)O)CC[C@]32C)[C@@]1(C)CC=O`, for which the “growth inhibition (GI)” value in [1], in assay [2], in [3], in assay [4], in assay [6] and in [7] was “inactive” throughout. Also, the “growth inhibition (GI)” value in assay [8], in assay [9] and in assay [13] was “inactive” each time. For the same molecule, the GI50 in assay [5] and in assay [12] was greater than 10 µM each time. The EC50 in assay [10] is greater than 10 µM. Moreover, the “growth inhibition (GI)” value in [11] is recorded as 60 - 89%.
